Measurements published in ChEMBL document CHEMBL1125031, “Structure-activity relationship of antiestrogens. Studies on 2,3-diaryl-1-benzopyrans” (J Med Chem, 1990).

Legend:
[1] = target: T1, Estrogen receptor (Rattus norvegicus) (UniProt P06211+Q62986); test: Antiestrogenic activity in presence of estradiol as mean uterine weight in rats at 1 mg dose
[2] = target: T1, Estrogen receptor (Rattus norvegicus); test: Estrogenic activity as mean uterine weight in rats after 1 mg dose; format: functional
In short: (§1)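 Immature female Sprague-Dawley rats, 21–23 days old, in groups of 6–9. Test doses suspended in 0.2 mL propylene glycol–0.9% saline (1:1, v/v) and given subcutaneously on three consecutive days; vehicle-only controls. Autopsy 24 h after the last injection, uterine wet weight recorded in mg as mean ± SD.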

[3] = target: T1, Estrogen receptor (Rattus norvegicus); test: Antiestrogenic activity in presence of estradiol as mean uterine weight in rats after 10 ug dose; format: functional
[4] = target: T1, Estrogen receptor (Rattus norvegicus); test: Antiestrogenic activity in presence of estradiol at 1 ug/rat; format: functional
[5] = target: T1, Estrogen receptor (Rattus norvegicus); test: Estrogenic activity as mean uterine weight in rats at 30 ug/rat; format: functional
In short: as §1

[6] = target: T1, Estrogen receptor (Rattus norvegicus); test: Mean percent inhibition of uterotrophic effect in rats at 0 ug/rat; format: functional
[7] = target: T1, Estrogen receptor (Rattus norvegicus); test: Antiestrogenic activity in presence of estradiol at 0 ug/rat; format: functional
[8] = target: T1, Estrogen receptor (Rattus norvegicus); test: Mean percent inhibition of uterotrophic effect in rats at 10 ug/rat; format: functional
[9] = target: T1, Estrogen receptor (Rattus norvegicus); test: Antiestrogenic activity in presence of estradiol at 30 ug/rat; format: functional
[10] = target: T1, Estrogen receptor (Rattus norvegicus); test: Antiestrogenic activity in presence of estradiol at 10 ug/rat; format: functional
[11] = target: T1, Estrogen receptor (Rattus norvegicus); test: Estrogenic activity as mean uterine weight in rats at 0 ug/rat; format: functional
In short: as §1

[12] = target: T1, Estrogen receptor (Rattus norvegicus); test: Mean percent inhibition of uterotrophic effect in rats at 30 ug/rat; format: functional
[13] = target: T1, Estrogen receptor (Rattus norvegicus); test: Estrogenic activity as mean uterine weight in rats after 10 ug dose; format: functional
In short: as §1

[14] = target: T1, Estrogen receptor (Rattus norvegicus); test: Estrogenic activity as mean uterine weight in rats at 1 ug/rat; format: functional
In short: as §1

[15] = target: T1, Estrogen receptor (Rattus norvegicus); test: Mean percent inhibition of uterotrophic effect in rats at 1 ug/rat; format: functional
[16] = target: T1, Estrogen receptor (Rattus norvegicus); test: Estrogenic activity as mean uterine weight in rats at 10 ug/rat; format: functional
In short: as §1

`Oc1ccc(C2=C(c3ccccc3)Cc3ccccc3O2)cc1` showed a Mean weight [1] of 46.7 mg and a Mean weight [2] of 26.2 mg.

`Oc1ccc(C2Oc3ccccc3CC2c2ccccc2)cc1` (stereo unspecified) gave a Mean weight [3] of 59 mg and a Mean weight [2] of 14.9 mg.

For `c1ccc(C2=C(c3ccc(OCCN4CCCC4)cc3)Oc3ccccc3C2)cc1`, the Mean weight [3] was 29.4 mg and the Mean weight [2] was 24 mg.

With `COc1ccc2c(c1)OC(c1ccc(OCCN3CCCC3)cc1)C(c1ccccc1)=C2` (stereo unspecified) the Mean weight [3] was 28.3 mg, the Mean weight [4] was 38.3 mg and the Mean weight [5] was 25 mg. For the same molecule, the inhibition [6] was 0%, the Mean weight [7] was 44.7 mg and the inhibition [8] was 50%. For the same molecule, the Mean weight [9] was 23.6 mg, the Mean weight [10] was 27.5 mg and the Mean weight [11] was 10.6 mg. The inhibition [12] was 65%, the Mean weight [13] was 27.6 mg and the Mean weight [14] was 23.8 mg. For the same molecule, the inhibition [15] was 9%.

With `Oc1ccc(C2Oc3ccccc3C=C2c2ccccc2)cc1` (stereo unspecified) the Mean weight [3] was 48.8 mg and the Mean weight [2] was 13.8 mg.

In the case of `c1ccc(C2Cc3ccccc3OC2c2ccc(OCCN3CCCC3)cc2)cc1` (stereo unspecified), the Mean weight [3] is reported as 57.2 mg and the Mean weight [2] is reported as 12.3 mg.

For `O=c1c(-c2ccccc2)c(-c2ccc(OCCN3CCCC3)cc2)oc2ccccc12`, the Mean weight [3] was 40.3 mg and the Mean weight [13] was 13.2 mg.

Work on `C1=C(c2ccccc2)C(c2ccc(OCCN3CCCC3)cc2)Oc2ccccc21` (stereo unspecified) yielded a Mean weight [4] of 39.9 mg, a Mean weight [5] of 23.6 mg and an inhibition [6] of 0%. It also gave a Mean weight [7] of 45.1 mg, an inhibition [8] of 66% and a Mean weight [9] of 22.2 mg. It also gave a Mean weight [11] of 11.2 mg, an inhibition [12] of 70% and a Mean weight [13] of 24.6 mg. The Mean weight [14] was 22.5 mg, the Mean weight [16] was 24.6 mg and the inhibition [15] was 12%.

Molecule `O=c1c(-c2ccccc2)c(-c2ccccc2)oc2cc(OCCN3CCCC3)ccc12` has a Mean weight [3] of 40.7 mg and a Mean weight [13] of 11.1 mg.

With `COc1ccc2c(c1)OC(c1ccc(OCCN3CCCC3)cc1)C(c1ccccc1)C2=O` (stereo unspecified) the Mean weight [3] was 46.5 mg and the Mean weight [13] was 12 mg.
